ChEMBL document CHEMBL3822427, “An evaluation of Minor Groove Binders as anti-lung cancer therapeutics” (Bioorg Med Chem Lett, 2016)
Calls of active or inactive are those of the source. The calls are words filed in the database; no cut-off is given here.

test system: not listed separately; experiment: Antiproliferative activity against mouse B16-F10-Luc-G5 cells assessed as cell growth inhibition measured after 24 hrs by luciferase gene assay; format: functional, cell-based; settings: not given
Outline: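 Luciferase-expressing murine melanoma cells exposed to a concentration series, with gemcitabine as positive control. Growth read by bioluminescence. IC50 is the mean of three experiments, each with three replicates per concentration, reported ± SD.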

SMILES | IC50 [µM]
Cn1cc(NC(=O)c2cc(NC(=O)c3ccc(/C=C/c4ccc(C(F)(F)F)cc4)cc3)cn2C)cc1C(=O)NCCN1CCOCC1 | 0.16
COc1cccc(/C=C/c2ccc(C(=O)Nc3cc(C(=O)Nc4cc(C(=O)NCCN5CCOCC5)n(C(C)C)c4)n(C)c3)cc2)c1 | 1.1
CC(C)n1cc(NC(=O)c2cc(NC(=O)c3ccc(/C=C/c4ccc(C(F)(F)F)cc4)cc3)cn2C)cc1C(=O)NCCN1CCOCC1 | 2.16
Nc1ccn([C@@H]2O[C@H](CO)[C@@H](O)C2(F)F)c(=O)n1 [GEMCITABINE] | 11
COc1ccc(/C=C/c2ccc(C(=O)Nc3cc(C(=O)Nc4cc(C(=O)NCCN5CCOCC5)n(C(C)C)c4)n(C)c3)cn2)cc1 | 0.81
COc1cccc(/C=C/c2ccc(C(=O)Nc3cc(C(=O)NCCN4CCOCC4)n(C)c3)cc2)c1 | 0.81

test system: not listed separately; experiment: (§1) Antiproliferative activity against mouse B16-F10-Luc-G5 cells assessed as cell growth inhibition at 15.36 ug/ml measured after 24 hrs by luciferase gene assay relative to DMSO control; format: functional; settings: read-out: GI

SMILES | inhibition of growth at 15.36 µg/mL [%]
Cn1cc(NC(=O)c2cc(NC(=O)c3ccc(/C=C/c4ccc(C(F)(F)F)cc4)cc3)cn2C)cc1C(=O)NCCN1CCOCC1 | 77
Cn1cc(NC(=O)c2cc(NC(=O)c3ccc(/C=C/c4cccc(F)c4)cc3)cn2C)cc1C(=O)NCCN1CCOCC1 | 46
COc1cccc(/C=C/c2ccc(C(=O)Nc3cc(C(=O)Nc4cc(C(=O)NCCC(=N)N)n(C)c4)n(C)c3)cc2)c1 | 67
COc1cccc(C(=N)Nc2cc(C(=O)Nc3cc(C(=O)Nc4nc(C(=O)NCCCN(C)C)c(C(C)C)s4)n(C)c3)n(C)c2)c1 | 34
CC(C)c1sc(N)nc1C(=O)Nc1cc(C(=O)NCCN2CCOCC2)n(C)c1 | 2.2
COc1ccc(/C=C/c2ccc(C(=O)Nc3cc(C(=O)Nc4cc(C(=O)NCCN5CCOCC5)n(C)c4)n(C(C)C)c3)cn2)cc1 | 85
CCC(C)n1cc(NC(=O)c2ccc(/C=C/c3ccc(OC)cc3)nc2)cc1C(=O)Nc1cc(C(=O)NCCN2CCOCC2)n(C)c1 (stereo not drawn) | 84
Cc1sc(NC(=O)c2ccc3c(c2)C(=O)c2ccccc2C3=O)cc1C(=O)Nc1cc(C(=O)Nc2cc(C(=O)NCCCN(C)C)n(C)c2)n(CCC(C)C)c1 | 40
COc1cccc(/C=C/c2ccc(C(=O)Nc3cc(C(=O)Nc4cc(C(=O)NCCN5CCOCC5)n(C(C)C)c4)n(C)c3)cc2)c1 | 88
CSc1ccc(/C=C/c2ccc3cc(C(=O)Nc4cc(C(=O)Nc5cc(C(=O)NCCN6CCOCC6)n(C)c5)n(C)c4)ccc3n2)cc1 | 19
CC(C)n1cc(NC(=O)c2cc(NC(=O)c3cnc(Cl)c(Cl)c3)cn2C)cc1C(=O)Nc1cc(C(=O)NCCCN(C)C)n(C)c1 | 16.1
COc1ccc(/C=C/c2ccc(C(=O)Nc3cc(C(=O)N4CCN(C)CC4)n(C)c3)cn2)cc1 | 59
COc1ccc(/C=C/c2ccc(C(=O)Nc3cc(C(=O)Nc4cc(C(=O)NCCN5CCOCC5)n(C)c4)n(C)c3)cn2)cc1 | 44
Cn1cc(NC(=O)c2cc(NC(=O)c3ccc(/C=C/c4ccc5nsnc5c4)cc3)cn2C)cc1C(=O)NCCN1CCOCC1 | 37
COc1ccc(/C=C/c2ccc(C(=O)Nc3cc(C(=O)Nc4cc(C(=O)NCCN5CCOCC5)n(C(C)C)c4)n(C)c3)cn2)cc1 | 83
COc1cccc(/C=C/c2ccc(C(=O)Nc3cc(C(=O)NCCN4CCOCC4)n(C)c3)cc2)c1 | 55
COc1cccc(C(=N)Nc2cc(C(=O)Nc3cc(C(=O)Nc4nc(C(=O)NCCCN(C)C)c(CCC(C)C)s4)n(C)c3)n(C)c2)c1 | 34
COc1cccc(C(=N)Nc2ccc(C(=O)Nc3cc(C(=O)Nc4cc(C(=O)NCCN5CCOCC5)n(C)c4)n(C)c3)cc2)c1 | 77
COc1cccc(/C=C/c2ccc(C(=O)Nc3cc(C(=O)N4CCN(C)CC4)n(C)c3)cc2)c1 | 76
CC(C)c1nc(N)sc1C(=O)Nc1cc(C(=O)Nc2cc(C(=O)NCCN3CCOCC3)n(C)c2)n(C)c1 | 57
Cn1cc(NC(=O)c2cc(NC(=O)c3ccc(/C=C/c4ccc5nonc5c4)cc3)cn2C)cc1C(=O)NCCN1CCOCC1 | 30.9
Cn1cc(NC(=O)c2ccc(/C=C/c3cnc4ccccc4c3)cc2)cc1C(=O)NCCN1CCOCC1 | 72
CCC(C)n1cc(NC(=O)c2cc(NC(=O)c3ccc(/C=C/c4ccc(OC)cc4)nc3)cn2C)cc1C(=O)NCCN1CCOCC1 (stereo not drawn) | 84

species: Mus musculus; experiment: as §1; format: functional; settings: not given

SMILES | growth inhibition (GI)
Cn1cc(NC(=O)c2cc(NC(=O)c3cc(NC(=O)c4ccc(Cl)cc4Cl)cn3C)cn2C)cc1C(=O)NCCCN1CCOCC1 | inactive
CC(=N)Nc1cc(C(=O)Nc2cc(C(=O)Nc3cc(C(=O)NCCCN(C)C)n(C)c3)n(C)c2)n(C)c1 | inactive
CC(=O)Nc1cc(C(=O)Nc2cc(C(=O)Nc3cc(C(=O)Nc4cc(C(=O)NCCCN(C)C)n(C)c4)n(CCC(C)C)c3)n(C)c2)n(C)c1 | inactive
CC(C)CCc1sc(NC(=O)c2cc(NC(=O)c3ccc(/C=C/c4cc5ccccc5nc4Cl)cc3)cn2C)nc1C(=O)NCCN1CCOCC1 | inactive
COc1cccc(C(=N)Nc2cc(C(=O)Nc3cc(C(=O)Nc4cc(C(=O)NCCCN5CCOCC5)n(C)c4)n(C)c3)n(C)c2)c1 | inactive
Cn1cc(NC(=O)c2cc(NC(=O)c3ccc(/C=C/c4cccc(C(F)(F)F)c4)nc3)cn2C)cc1C(=O)NCCN1CCOCC1 | inactive
CC(=O)Nc1cc(C(=O)Nc2cc(C(=O)Nc3cc(C(=O)NCCCN(C)C)n(C)c3)n(C)c2)c(C)s1 | inactive
COc1cccc(/C=C/c2ccc(C(=O)Nc3cc(C(=O)Nc4cc(C(=O)NCCN5CCOCC5)n(C)c4)n(C)c3)cc2)c1 | inactive
CC(C)n1cc(NC(=O)c2cc(NC(=O)c3cnc4ccccc4n3)cn2C)cc1C(=O)Nc1cc(C(=O)NCCCN(C)C)n(C)c1 | inactive
COc1cccc(C(=O)Nc2nc(C(=O)Nc3cc(C(=O)Nc4cc(C(=O)NCCCN(C)C)n(C)c4)n(C)c3)c(C(C)C)s2)c1 | inactive
CC(=N)Nc1cc(C(=O)Nc2cc(C(=O)Nc3nc(C(=O)NCCCN(C)C)c(CCC(C)C)s3)n(C)c2)n(C)c1 | inactive
COc1ccc(/C=C(/C(=O)Nc2cc(C(=O)Nc3cc(C(=O)NCCCN(C)C)n(C)c3)n(C)c2)c2ccc(OC)cc2)cc1 | inactive
Cn1cc(NC(=O)c2cc(NC(=O)c3ccc(/C=C/c4ccc(F)cc4)cc3)cn2C)cc1C(=O)NCCN1CCOCC1 | inactive

test system: not listed separately; experiment: Potency index, ratio of gemcitabine IC50 to compound IC50 for mouse B16-F10-Luc-G5 cells; format: functional; settings: not given

SMILES | Ratio IC50
Cn1cc(NC(=O)c2cc(NC(=O)c3ccc(/C=C/c4ccc(C(F)(F)F)cc4)cc3)cn2C)cc1C(=O)NCCN1CCOCC1 | 70

test system: not listed separately; experiment: Drug internalization in nucleus of mouse B16-F0-luc cells at 3 and 30 ug/ml measured after 1 hr by DAPI staining based fluorescence microscopic analysis; format: ADME; settings: not given

Drug uptake | SMILES
Dose-dependent effect | CN(C)c1ccc(/C=C/c2ccc(C(=O)Nc3cc(C(=O)Nc4cc(C(=O)NCCN5CCOCC5)n(C)c4)n(C)c3)cn2)cc1

test system: Hepatocyte; experiment: Cellular uptake in rat hepatocytes at 7.5 uM measured after 24 hrs by fluorescence analysis; format: ADME, cell-based; settings: not given
Outline: (§2)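 Primary hepatocyte monolayers exposed to 7.5µM compound over 24 h, with DMSO control. Uptake checked by fluorescence microscopy using red, green and blue filter settings. Morphology assessed by phase contrast with a x20 wet lens, including images at 60 min.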

Drug uptake | SMILES
Not Active | Cn1cc(NC(=O)c2cc(NC(=O)c3ccc(/C=C/c4ccc(C(F)(F)F)cc4)cc3)cn2C)cc1C(=O)NCCN1CCOCC1

test system: Hepatocyte; experiment: Cytotoxicity against rat hepatocytes assessed as change in cell morphology at 7.5 uM measured up to 24 hrs by phase contrast microscopic analysis; format: cell-based; settings: not given; outline: as §2

SMILES | Activity
Cn1cc(NC(=O)c2cc(NC(=O)c3ccc(/C=C/c4ccc(C(F)(F)F)cc4)cc3)cn2C)cc1C(=O)NCCN1CCOCC1 | Non-toxic

test system: Hepatocyte; experiment: Cytotoxicity against rat hepatocytes assessed as reduction in cell viability at 7.5 uM measured up to 24 hrs; format: cell-based; settings: not given

SMILES | Activity
Cn1cc(NC(=O)c2cc(NC(=O)c3ccc(/C=C/c4ccc(C(F)(F)F)cc4)cc3)cn2C)cc1C(=O)NCCN1CCOCC1 | Non-toxic

test system: not listed separately; experiment: Drug internalization in nucleus of mouse B16-F0-luc cells at 250 uM measured after 1 hr by DAPI staining based fluorescence microscopic analysis; format: ADME; settings: not given
Outline: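 B16-F0-luc mouse melanoma cells exposed to the fluorescent S-MGB probe at two concentrations for 1 hr, with DMSO-only and Hoechst 33342 nuclear-stain controls. Examined live on an inverted fluorescence microscope (x20 objective) under brightfield and UV or DAPI filter sets. Nuclear localisation judged by overlaying fluorescence on brightfield images. Two experiments with separately prepared cells.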

SMILES | Drug uptake
CCOc1ccc(-c2nc3cc(-c4nc5cc(N6CCN(C)CC6)ccc5[nH]4)ccc3[nH]2)cc1.Cl.Cl.Cl | Active
